# ChEMBL document CHEMBL1806364, “Discovery of vinylogous carbamates as a novel class of β-ketoacyl-acyl carrier protein synthase III (FabH) inhibitors” (Bioorg Med Chem, 2011)
# pIC50: −log10 of the molar value.
# Tests used:
# Escherichia coli = assay: Antibacterial activity against Escherichia coli after 24 hrs by MTT assay; assay type: functional
# Procedure, shortened: (§1)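 Broth microdilution in Mueller-Hinton medium. Compound stock 100 µg/mL in DMSO, serially diluted into medium. Inoculum about 10⁵ cfu/mL, incubated 37 °C for 24 h. After visual MIC reading, MTT (2 mg/mL in PBS pH 7.4) added, 4–5 h at room temperature. Dye extracted with isopropanol containing 5% 1 mol/L HCl for 12 h, OD read at 550 nm.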
# Pseudomonas fluorescens = assay: Antibacterial activity against Pseudomonas fluorescens after 24 hrs by MTT assay; assay type: functional; procedure, shortened: as §1
# Bacillus subtilis = assay: Antibacterial activity against Bacillus subtilis after 24 hrs by MTT assay; assay type: functional; procedure, shortened: as §1
# Staphylococcus aureus = assay: Antibacterial activity against Staphylococcus aureus after 24 hrs by MTT assay; assay type: functional; procedure, shortened: as §1
# [1] = target: T1, 3-oxoacyl-[acyl-carrier-protein] synthase 3 (Escherichia coli, UniProt C3TDZ2); assay: Inhibition of Escherichia coli FabH expressed in Escherichia coli DH10B cells assessed as incorporation of 3[H] after 25 mins by liquid scintillation
# T1 sequence (C3TDZ2 whole entry): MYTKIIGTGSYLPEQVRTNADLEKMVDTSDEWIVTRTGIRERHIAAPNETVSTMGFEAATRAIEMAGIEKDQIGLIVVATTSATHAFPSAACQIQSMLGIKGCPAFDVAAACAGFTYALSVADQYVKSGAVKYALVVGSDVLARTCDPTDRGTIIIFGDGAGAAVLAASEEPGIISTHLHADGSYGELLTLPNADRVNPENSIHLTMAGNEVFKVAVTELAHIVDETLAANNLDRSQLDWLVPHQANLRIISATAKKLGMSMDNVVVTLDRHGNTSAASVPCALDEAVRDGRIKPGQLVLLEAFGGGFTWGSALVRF
# Procedure, shortened: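 Native E. coli FabH overexpressed from pET30 in DH10B cells and purified by Q-Sepharose, MonoQ and hydroxyapatite chromatography. Reaction mix contains 0.25 mM MgCl₂, acetyl-CoA, 0.5 mM NADH and 0.5 mM NADPH, run 25 min. Stopped with ice-cold 50% TCA, protein pelleted, washed with 10% TCA, dissolved in 0.5 M NaOH. Incorporated ³H counted by liquid scintillation. DMSO at most 2% final; IC50 determined.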
# [2] = Toxicity in erythrocytes assessed as hemolytic activity; assay type: cell-based; conditions: erythrocyte
Compound,MIC (Escherichia coli) [µg/mL],MIC (Pseudomonas fluorescens) [µg/mL],MIC (Bacillus subtilis) [µg/mL],MIC (Staphylococcus aureus) [µg/mL],pIC50 [1],LC30 [2] [µg/mL]
CCOC(=O)/C(=C\Nc1ccc(Cl)cc1Cl)c1ccc(OCc2ccccc2)cc1,25,25,25,25,–,–
CCOC(=O)/C(=C/Nc1ccc(Cl)cc1Cl)c1ccc(OCc2ccccc2)cc1,25,25,> 50,> 50,–,–
CCOC(=O)/C(=C\Nc1ccc(Br)cc1Br)c1ccc(OCc2ccccc2)cc1,12.5,12.5,25,25,4.62,> 10000
CCOC(=O)/C(=C/Nc1ccc(Br)cc1Br)c1ccc(OCc2ccccc2)cc1,3.13,12.5,12.5,12.5,–,–
CCOC(=O)/C(=C\Nc1ccccc1Cl)c1ccc(OCc2ccccc2)cc1,12.5,25,> 50,> 50,4.55,> 10000
CCOC(=O)/C(=C/Nc1ccccc1Cl)c1ccc(OCc2ccccc2)cc1,25,> 50,25,12.5,–,–
CCOC(=O)/C(=C\Nc1ccc(F)cc1F)c1ccc(OCc2ccccc2)cc1,6.25,12.5,> 50,> 50,–,–
CCOC(=O)/C(=C/Nc1ccc(F)cc1F)c1ccc(OCc2ccccc2)cc1,25,25,12.5,12.5,–,–
CCOC(=O)/C(=C\Nc1ccccc1F)c1ccc(OCc2ccccc2)cc1,12.5,25,> 50,25,–,–
CCOC(=O)/C(=C/Nc1ccccc1F)c1ccc(OCc2ccccc2)cc1,25,> 50,> 50,> 50,–,–
NC[C@H]1O[C@H](O[C@H]2[C@H](O)[C@@H](O[C@H]3O[C@H](CO)[C@@H](O)[C@H](N)[C@H]3O)[C@H](N)C[C@@H]2N)[C@H](N)[C@@H](O)[C@@H]1O [BEKANAMYCIN],3.12,3.12,0.39,1.56,–,–

# The next lines start with results.
MIC (Escherichia coli) [µg/mL],MIC (Pseudomonas fluorescens) [µg/mL],MIC (Bacillus subtilis) [µg/mL],MIC (Staphylococcus aureus) [µg/mL],pIC50 [1],Compound,LC30 [2] [µg/mL]
12.5,6.25,25,25,–,CCOC(=O)/C(=C\Nc1ccc(Cl)cc1)c1ccc(OCc2ccccc2)cc1,–
25,25,25,> 50,–,CCOC(=O)/C(=C/Nc1ccc(Cl)cc1)c1ccc(OCc2ccccc2)cc1,–
1.56,1.56,50,25,5.48,CCOC(=O)/C(=C\Nc1ccc(Br)cc1)c1ccc(OCc2ccccc2)cc1,> 10000
> 50,> 50,> 50,> 50,4.37,CCOC(=O)/C(=C/Nc1ccc(Br)cc1)c1ccc(OCc2ccccc2)cc1,> 10000
0.78,1.56,25,25,5.59,CCOC(=O)/C(=C\Nc1ccc(C)cc1)c1ccc(OCc2ccccc2)cc1,> 10000
> 50,> 50,> 50,> 50,–,CCOC(=O)/C(=C/Nc1ccc(C)cc1)c1ccc(OCc2ccccc2)cc1,–
3.12,3.12,25,> 50,5.09,CCOC(=O)/C(=C\Nc1ccc(F)cc1)c1ccc(OCc2ccccc2)cc1,> 10000
6.25,12.5,25,12.5,–,CCOC(=O)/C(=C/Nc1ccc(F)cc1)c1ccc(OCc2ccccc2)cc1,–
3.12,3.12,25,12.5,–,CCOC(=O)/C(=C\Nc1ccc(C(C)C)cc1)c1ccc(OCc2ccccc2)cc1,–
6.25,6.25,12.5,25,5.07,CCOC(=O)/C(=C/Nc1ccc(C(C)C)cc1)c1ccc(OCc2ccccc2)cc1,> 10000
3.12,6.25,> 50,> 50,–,CCOC(=O)/C(=C\Nc1ccc([N+](=O)[O-])cc1)c1ccc(OCc2ccccc2)cc1,–
> 50,> 50,> 50,> 50,–,CCOC(=O)/C(=C/Nc1ccc([N+](=O)[O-])cc1)c1ccc(OCc2ccccc2)cc1,–
12.5,25,25,50,–,CCOC(=O)/C(=C\Nc1ccccc1)c1ccc(OCc2ccccc2)cc1,–
6.25,6.25,25,25,–,CCOC(=O)/C(=C/Nc1ccccc1)c1ccc(OCc2ccccc2)cc1,–
